{"source": "paper PMC4539048", "about": "(Science translational medicine, 2015)", "key": {"[1]": {"tested_on": "P. falciparum NF54 liver-stage parasites", "conditions": "historical data using the same donor; cited from earlier work"}, "[2]": {"tested_on": "G6PD-deficient human red blood cells", "format": "in vivo, NOD-SCID mice", "conditions": "blood type A- G6PD-deficient human red blood cells"}, "P. falciparum 3D7 [3]": {"tested_on": "P. falciparum 3D7", "experiment": "Blood-stage phenotype and development by microscopy", "format": "cell-based", "conditions": "10xEC50, 48 h", "how_it_was_run": "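Giemsa-stained smears were scored by microscopy, at least 200 cells per condition, for stage arrest and morphology. Standard antimalarials served as controls.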"}, "[4]": {"tested_on": "P. falciparum Dd2 and resistant clones", "experiment": "microbe, parasite or virus in culture", "format": "cell-based", "conditions": "isolates derived from Dd2 and K1"}, "P. falciparum Dd2 [5]": {"tested_on": "P. falciparum Dd2", "conditions": "Dd2, same 3xEC50 protocol; cited from earlier work"}, "[6]": {"tested_on": "Salmonella typhimurium-E. coli", "experiment": "5-strain bacterial reverse mutation assay"}, "P. falciparum Dd2 [7]": {"tested_on": "P. falciparum Dd2", "format": "cell-based"}, "P. falciparum HB3": {"tested_on": "P. falciparum HB3", "experiment": "In vitro selection of resistant parasites, HB3", "format": "cell-based", "conditions": "HB3 strain"}, "human DHODH": {"target": "human DHODH (Homo sapiens, UniProt Q02127)", "sequence (Q02127 whole entry)": "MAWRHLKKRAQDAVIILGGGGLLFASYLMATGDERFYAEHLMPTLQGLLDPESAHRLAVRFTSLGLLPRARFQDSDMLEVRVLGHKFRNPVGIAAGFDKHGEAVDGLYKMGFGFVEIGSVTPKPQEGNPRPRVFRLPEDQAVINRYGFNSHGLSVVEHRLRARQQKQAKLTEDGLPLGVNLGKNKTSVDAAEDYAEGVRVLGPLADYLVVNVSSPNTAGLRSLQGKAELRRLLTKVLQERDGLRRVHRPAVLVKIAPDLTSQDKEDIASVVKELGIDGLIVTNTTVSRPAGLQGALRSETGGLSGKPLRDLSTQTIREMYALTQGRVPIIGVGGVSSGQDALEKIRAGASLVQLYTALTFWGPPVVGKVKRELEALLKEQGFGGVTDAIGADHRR", "experiment": "DHODH inhibition, DCIP spectrophotometric assay", "format": "biochemical", "conditions": "mean of 3 technical replicates, 95% confidence interval in parentheses"}, "mouse DHODH": {"target": "mouse DHODH (Mus musculus, UniProt O35435)", "sequence (O35435 whole entry)": "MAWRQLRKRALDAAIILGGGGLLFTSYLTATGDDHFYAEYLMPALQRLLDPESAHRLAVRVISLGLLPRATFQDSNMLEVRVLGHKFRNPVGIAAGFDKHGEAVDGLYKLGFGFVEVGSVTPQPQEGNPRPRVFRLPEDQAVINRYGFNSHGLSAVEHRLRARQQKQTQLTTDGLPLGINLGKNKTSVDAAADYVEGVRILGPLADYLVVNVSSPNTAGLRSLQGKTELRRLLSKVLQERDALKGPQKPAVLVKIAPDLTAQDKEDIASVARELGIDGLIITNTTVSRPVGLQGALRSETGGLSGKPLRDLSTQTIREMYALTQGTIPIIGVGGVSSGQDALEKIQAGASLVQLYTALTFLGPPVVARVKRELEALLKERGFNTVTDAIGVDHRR", "experiment": "DHODH inhibition, DCIP spectrophotometric assay", "format": "biochemical", "conditions": "mean of 3 technical replicates, 95% confidence interval in parentheses"}, "dog DHODH": {"target": "dog DHODH (Canis lupus familiaris, UniProt A0A8I3MWX2)", "sequence (A0A8I3MWX2 1-406)": "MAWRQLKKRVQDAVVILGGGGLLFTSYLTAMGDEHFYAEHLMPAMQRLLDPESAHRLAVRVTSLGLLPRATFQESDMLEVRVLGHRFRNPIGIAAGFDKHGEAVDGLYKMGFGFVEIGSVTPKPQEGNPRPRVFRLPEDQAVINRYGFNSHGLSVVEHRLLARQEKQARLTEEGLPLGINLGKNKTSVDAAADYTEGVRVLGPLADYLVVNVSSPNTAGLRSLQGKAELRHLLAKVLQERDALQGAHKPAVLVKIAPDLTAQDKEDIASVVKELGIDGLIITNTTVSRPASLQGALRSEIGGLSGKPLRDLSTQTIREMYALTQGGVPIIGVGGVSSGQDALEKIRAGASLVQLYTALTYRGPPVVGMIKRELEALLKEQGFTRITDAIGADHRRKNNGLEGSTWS", "experiment": "DHODH inhibition, DCIP spectrophotometric assay", "format": "biochemical", "conditions": "mean of 3 technical replicates, 95% confidence interval in parentheses"}, "[8]": {"target": "P. falciparum DHODH (PfDHODH) (Plasmodium falciparum, UniProt Q08210)", "sequence (Q08210 24-569)": "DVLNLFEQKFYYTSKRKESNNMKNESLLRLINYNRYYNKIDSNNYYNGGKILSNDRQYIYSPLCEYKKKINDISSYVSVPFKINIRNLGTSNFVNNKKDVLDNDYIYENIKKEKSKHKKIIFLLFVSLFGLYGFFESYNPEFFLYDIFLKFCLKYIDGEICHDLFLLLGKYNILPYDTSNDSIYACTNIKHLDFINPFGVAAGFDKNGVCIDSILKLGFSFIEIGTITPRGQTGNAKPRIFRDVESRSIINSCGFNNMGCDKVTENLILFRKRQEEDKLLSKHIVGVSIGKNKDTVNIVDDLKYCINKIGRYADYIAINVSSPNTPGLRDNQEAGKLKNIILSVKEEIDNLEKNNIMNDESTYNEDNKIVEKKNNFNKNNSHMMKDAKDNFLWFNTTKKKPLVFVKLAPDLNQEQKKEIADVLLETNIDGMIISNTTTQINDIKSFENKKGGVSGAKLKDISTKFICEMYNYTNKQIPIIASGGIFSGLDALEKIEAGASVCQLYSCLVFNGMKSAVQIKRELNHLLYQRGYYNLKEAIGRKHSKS", "format": "biochemical", "conditions": "for IC50, P. falciparum DHODH: mean of 3 technical replicates, 95% confidence interval in parentheses"}, "P. falciparum 3D7 [9]": {"tested_on": "P. falciparum 3D7", "experiment": "In vitro P. falciparum 3D7 growth inhibition", "format": "cell-based", "conditions": "for P. falciparum 3D7 growth inhibition EC50: 0.5% Albumax-II medium, 95% confidence intervals in parenthesis", "how_it_was_run": "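SYBR-green growth assay on P. falciparum 3D7 and drug-resistant lines, including chloroquine- and pyrimethamine-resistant parasites, cultured in RPMI-1640 with 0.5% Albumax-II. At least triplicate data per concentration. EC50 from the log(inhibitor) vs response variable-slope (four-parameter) fit by nonlinear least squares, reported with 95% confidence intervals of the fit.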"}, "rat DHODH": {"target": "rat DHODH (Rattus norvegicus, UniProt Q63707)", "sequence (Q63707 whole entry)": "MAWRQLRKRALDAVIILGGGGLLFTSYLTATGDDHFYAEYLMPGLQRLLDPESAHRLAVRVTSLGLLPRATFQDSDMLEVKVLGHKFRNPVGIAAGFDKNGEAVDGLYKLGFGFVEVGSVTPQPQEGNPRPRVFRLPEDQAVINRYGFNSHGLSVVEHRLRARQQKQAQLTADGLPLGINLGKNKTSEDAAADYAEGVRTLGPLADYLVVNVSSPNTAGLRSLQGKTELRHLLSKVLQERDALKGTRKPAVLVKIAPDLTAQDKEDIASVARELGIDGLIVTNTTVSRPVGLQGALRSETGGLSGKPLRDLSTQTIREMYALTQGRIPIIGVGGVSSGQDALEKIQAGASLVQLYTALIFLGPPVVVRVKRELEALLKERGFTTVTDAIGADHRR", "experiment": "DHODH inhibition, DCIP spectrophotometric assay", "format": "biochemical", "conditions": "mean of 3 technical replicates, 95% confidence interval in parentheses"}, "rabbit DHODH": {"target": "rabbit DHODH (Oryctolagus cuniculus, UniProt G1SWF3)", "sequence (G1SWF3 1-395)": "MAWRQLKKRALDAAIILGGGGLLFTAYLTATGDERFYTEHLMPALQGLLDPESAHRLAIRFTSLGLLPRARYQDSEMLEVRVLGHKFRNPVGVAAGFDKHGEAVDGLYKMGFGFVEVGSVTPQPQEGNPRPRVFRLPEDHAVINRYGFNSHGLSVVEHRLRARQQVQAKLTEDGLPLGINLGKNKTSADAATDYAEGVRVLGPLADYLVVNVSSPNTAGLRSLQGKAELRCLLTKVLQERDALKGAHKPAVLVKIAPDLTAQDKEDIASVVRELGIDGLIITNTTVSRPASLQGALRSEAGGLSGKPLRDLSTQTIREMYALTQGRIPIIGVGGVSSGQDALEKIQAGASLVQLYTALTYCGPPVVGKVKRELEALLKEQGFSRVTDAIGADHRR", "experiment": "DHODH inhibition, DCIP spectrophotometric assay", "format": "biochemical", "conditions": "mean of 3 technical replicates"}, "[10]": {"experiment": "Metabolite identification and profiling in pooled plasma", "format": "in vivo", "conditions": "all species, mass spectrometry peak area ratios, single dose of DSM265", "how_it_was_run": "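Pooled plasma from single-dose PK studies in mice, rabbits, monkeys and dogs was profiled by mass spectrometry. Metabolites were identified, and the main oxidative metabolite's structure was confirmed by synthesis. Each metabolite's exposure was estimated as a share of parent AUC from peak area ratios.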"}, "P. vivax DHODH (PvDHODH)": {"target": "P. vivax DHODH (PvDHODH) (Plasmodium vivax, UniProt A5K1N1)", "experiment": "DHODH inhibition, DCIP spectrophotometric assay", "format": "biochemical", "conditions": "mean of 3 technical replicates, 95% confidence interval in parentheses"}}, "data": [{"smiles": "COc1cc(NC(C)CCCN)c2ncccc2c1", "note": "(centres unmarked) [primaquine]", "values": [{"measurement": "EC50 on hepatocyte infection rate (EEF count)", "setting": "[1]", "value": "0.20 (0.059 – 0.71) μg/mL"}, {"measurement": "Liver-stage schizont EC50 (EEF diameter/size)", "setting": "[1]", "value": 0.15, "unit": "µg/mL"}, {"measurement": "hemolytic toxicity", "setting": "[2]", "value": "substantial loss in human RBCs"}]}, {"smiles": "C[C@@H]1CC[C@H]2[C@@H](C)C(=O)O[C@@H]3O[C@@]4(C)CC[C@@H]1[C@]32OO4", "note": "[artemisinin]", "values": [{"measurement": "blood-stage phenotype after treatment", "setting": "P. falciparum 3D7 [3]", "value": "pyknotic"}, {"measurement": "sensitivity of DSM265-resistant isolates to the drug", "setting": "[4]", "value": "fully sensitive"}]}, {"smiles": "CCN(CC)CCCC(C)Nc1ccnc2cc(Cl)ccc12", "note": "(centres unmarked) [chloroquine]", "values": [{"measurement": "minimum inoculum for resistance (MIR)", "setting": "P. falciparum Dd2 [5]", "value": "10^8"}]}, {"smiles": "Nc1ccc(S(F)(F)(F)(F)F)cc1", "note": "[SF5-aniline]", "values": [{"measurement": "mutagenic activity (Ames test)", "setting": "[6]", "value": "non-mutagenic"}]}, {"smiles": "O=C1C(O)=C([C@H]2CC[C@H](c3ccc(Cl)cc3)CC2)C(=O)c2ccccc21", "note": "[atovaquone]", "values": [{"measurement": "sensitivity of DSM265-resistant isolates to the drug", "setting": "[4]", "value": "fully sensitive"}, {"measurement": "drug concentration required to suppress emergence of resistant parasites", "setting": "P. falciparum Dd2 [7]; Dd2, inoculum 2×10^7 parasites", "value": 33, "unit": "xEC50"}, {"measurement": "EC50 increase of resistant Dd2 parasites over wild-type", "setting": "P. falciparum Dd2 [7]; parasites selected with the same drug", "value": 10, "unit": "fold"}, {"measurement": "outcome of resistance selection", "setting": "P. falciparum HB3", "value": "resistant HB3 parasites could be obtained"}]}, {"smiles": "Cc1cc(Nc2ccc(S(F)(F)(F)(F)F)c(F)c2)n2nc(C(C)(F)F)nc2n1", "note": "[DSM430, 2-(1,1-difluoroethyl)-N-(3-fluoro-4-(pentafluoro-l^6-sulfanyl)phenyl)-5-methyl-[1,2,4]triazolo[1,5-a]pyrimidin-7-amine]", "values": [{"measurement": "IC50, Human DHODH", "setting": "human DHODH", "value": "3.7 (2.6 – 4.8) μg/mL"}, {"measurement": "IC50, Mouse DHODH", "setting": "mouse DHODH", "value": "0.10 (0.082 – 0.12) μg/mL"}, {"measurement": "IC50, Dog DHODH", "setting": "dog DHODH", "value": "0.56 (0.48 – 0.65) μg/mL"}, {"measurement": "IC50, P. falciparum DHODH", "setting": "[8]", "value": "0.010 (0.0079 – 0.014) μg/mL"}, {"measurement": "P. falciparum 3D7 growth inhibition EC50", "setting": "P. falciparum 3D7 [9]", "value": "0.0002 (0.00011 – 0.00056) μg/mL"}, {"measurement": "IC50, Rat DHODH", "setting": "rat DHODH", "value": "0.082 (0.069 – 0.099) μg/mL"}]}, {"smiles": "CC(F)(F)c1nc2nc(CO)cc(Nc3ccc(S(F)(F)(F)(F)F)cc3)n2n1", "note": "[DSM450, (2-(1,1-difluoroethyl)-7-((4-(pentafluoro-l^6-sulfanyl)phenyl)amino)-[1,2,4]triazolo[1,5-a]pyrimidin-5-yl)methanol]", "values": [{"measurement": "IC50, Human DHODH", "setting": "human DHODH", "value": ">43", "unit": "µg/mL"}, {"measurement": "IC50, Mouse DHODH", "setting": "mouse DHODH", "value": "4.5 (3.1 – 6.9) μg/mL"}, {"measurement": "IC50, Dog DHODH", "setting": "dog DHODH", "value": "25 (21 – 29) μg/mL"}, {"measurement": "fold less potent than DSM265 as a PfDHODH inhibitor", "setting": "[8]", "value": 3, "unit": "fold"}, {"measurement": "IC50, P. falciparum DHODH", "setting": "[8]", "value": "0.032 (0.026 – 0.040) μg/mL"}, {"measurement": "IC50, Rabbit DHODH", "setting": "rabbit DHODH", "value": ">43", "unit": "µg/mL"}, {"measurement": "plasma metabolite exposure as share of the parent AUC", "setting": "[10]", "value": "4–27%"}, {"measurement": "IC50, P. vivax DHODH", "setting": "P. vivax DHODH (PvDHODH)", "value": "0.11 (0.081 – 0.15) μg/mL"}, {"measurement": "fold less active than DSM265 against P. falciparum 3D7 parasites", "setting": "P. falciparum 3D7 [9]", "value": 43, "unit": "fold"}, {"measurement": "P. falciparum 3D7 growth inhibition EC50", "setting": "P. falciparum 3D7 [9]", "value": "0.079 (0.042 – 0.15) μg/mL"}, {"measurement": "IC50, Rat DHODH", "setting": "rat DHODH", "value": "1.6 (1.2 – 2.0) μg/mL"}]}, {"smiles": "CCc1nc(N)nc(N)c1-c1ccc(Cl)cc1", "note": "[pyrimethamine]", "values": [{"measurement": "blood-stage phenotype after treatment", "setting": "P. falciparum 3D7 [3]", "value": "arrested as mature trophozoites"}]}]}
